Source: PubChem (several laboratories)
RORa activator: activators of orphan receptor RORA, primary screen, cell-based, luminescence. Nuclear receptor ROR-alpha (Homo sapiens), P35398. CHO-K1 Gal4-RORA LBD luciferase reporter; percent increase over mock-subtracted basal signal. activation, % at 10 µM. 65,000 compounds, 1.5% hits. AID 560, 2006;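 active = activation above the mean of all tested compounds plus 3 SD, cut at about 49% in these data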;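 note: 0% = DMSO-treated RORA cells and 100% = added signal equal to DMSO minus mock-transfected cells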
Target sequence (P35398 whole entry, looked up, the tested form may be a part): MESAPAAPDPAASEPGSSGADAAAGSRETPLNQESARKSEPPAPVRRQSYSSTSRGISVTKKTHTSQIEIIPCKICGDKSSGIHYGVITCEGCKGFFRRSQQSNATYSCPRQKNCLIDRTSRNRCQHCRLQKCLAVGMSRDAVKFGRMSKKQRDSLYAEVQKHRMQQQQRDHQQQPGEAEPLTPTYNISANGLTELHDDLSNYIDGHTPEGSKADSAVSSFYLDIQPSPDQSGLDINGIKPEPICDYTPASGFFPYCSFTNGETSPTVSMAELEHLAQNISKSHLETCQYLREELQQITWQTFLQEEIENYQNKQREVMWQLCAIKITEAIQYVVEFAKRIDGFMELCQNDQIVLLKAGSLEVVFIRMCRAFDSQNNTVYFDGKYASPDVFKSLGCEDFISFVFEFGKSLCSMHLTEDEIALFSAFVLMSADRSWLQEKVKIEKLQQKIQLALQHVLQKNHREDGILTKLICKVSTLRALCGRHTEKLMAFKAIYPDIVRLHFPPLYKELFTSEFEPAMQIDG
Htt clearance: clearance of mutant huntingtin inclusions, primary screen, imaging, HeLa Exon1htt(103Q)mCFP, confocal imaging | aggregate imaging; zero = plate's median compound well | inhibition, % at 1.5 µM | 47,000 compounds, 0.42% hits | AID 853, 2007;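 active = inhibition of aggregate fluorescence above about 70%, also judged a hit by eye on the cell image, limit read from the data, passing the limit was not always enough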;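 note: cells exposed to compound for three days before fixation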
M1 antag: antagonists of rat M1 muscarinic receptor | CHO-M1 cells, Fluo-4 calcium, ACh EC80 antagonist mode; stronger effect = lower value | B-score at 10 µM | 64,000 compounds, 3.4% hits | AID 628, 2007;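 active = calcium fluorescence response, raw or row-and-column corrected B-score, differing from the plate sample mean either way at a set confidence level, mostly lower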
M1 ag: M1 muscarinic receptor agonists, primary screen, CHO-M1 cells, Fluo-4 calcium, agonist mode; Muscarinic acetylcholine receptor M1; Fluo-4 calcium fluorescence; stronger effect = higher value; B-score at 10 µM; 64,000 compounds, 3% hits; AID 626, 2007;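 active = fluorescence rise, raw or as B-score row- and column-corrected plate score, outside the 99.7% band of its plate's samples, either direction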
SF-1 act: activators of human SF-1, primary screen, cell-based, CHO-K1, Gal4-SF-1 LBD, luciferase luminescence; Steroidogenic factor 1 (Homo sapiens), Q13285; CHO-K1 Gal4-SF-1 LBD luciferase reporter; % increase over DMSO SF-1-specific signal; activation, % at 10 µM; 65,000 compounds, 1.9% hits;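 active = activation above the mean activation of all tested compounds plus 3 SD, cut at about 50% in these data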
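Assay system: CHO-K1 cells co-transfected with Gal4 DBD–human SF-1 LBD, 5xGal4 luciferase reporter; doses: 10 µM only; incubation: 20 h compound exposure at 37 °C after 1 h cell settling; signal: luciferase light emission; evaluation: percent activation versus DMSO; repeats: one test per compound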
D1 allo mod: D1 CRE-luciferase signal change, two-sided – cell-based, HEK293 D1, dopamine EC30, D1 allosteric modulator project, primary screen; B-score at 10 µM; 58,000 compounds, 5.9% hits; dopamine EC30 potentiation; actives deviate in either direction; D(1A) dopamine receptor (Homo sapiens), P21728;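 active = luminescence count or its row- and column-corrected plate score outside the 99.7% band of the plate's sample wells, on either side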
D1 PAM confirm: D1 receptor positive allosteric modulators, retest, confirmation, cell-based, HEK293 D1, CRE-luciferase, duplicate | dopamine EC30 potentiation; stronger effect = higher value | shares compounds with D1 allo mod | luminescence at 10 µM | 2,200 compounds, 88% hits;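 active = luminescence in either of two replicates above the same-plate mean plus 3 SD of the low-dose dopamine control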
D1 ag no DA: D1 receptor agonism without dopamine, confirmation, mechanism study for D1 allosteric modulator project, cell-based, HEK293 D1, CRE-luciferase, secondary assay 1 | AID 646, 2007 | luminescence at 10 µM | luminescence, no dopamine; stronger effect = higher value | 1,900 compounds, 0.8% hits | shares compounds with D1 allo mod; in the data active = luminescence above about 3900
Isoprot counter: isoproterenol response counter-screen activity for D1 modulators; calls only at 10 µM; shares compounds with D1 allo mod; 2,200 compounds, 63% hits; HEK293 D1 CRE-luciferase, isoproterenol EC30 counter-screen; AID 647;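 active = luminescence in either replicate above plate mean of wells with a partly effective reference agonist dose plus 3 SD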;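 note: isoproterenol raises cAMP through native beta-adrenoceptor Gs so signal bypasses D1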
Active calls of the source: *. Most compounds without a hit are left out; they make up all but 11% or so of the library.

For CCOC(=O)CSC1=C(C#N)C(c2ccc3c(c2)OCO3)CC(=O)N1 (stereo unspecified) the results were RORa activator 10.9, M1 antag 0.218, M1 ag -0.101, SF-1 act -21.0 and D1 allo mod 2.59.
For O=c1/c(=C/c2cccc3ccccc23)sc2ncnn12 the results were RORa activator 2.5, Htt clearance 3.0, M1 antag 0.0556, M1 ag -0.0555, SF-1 act 5.1, D1 allo mod 3.85*, D1 PAM confirm 6052, D1 ag no DA 1796 and Isoprot counter inactive.
`CCOc1ccc(NS(=O)(=O)c2ccc(NS(C)(=O)=O)cc2)cc1` gave RORa activator -21.4, M1 antag -0.0219, M1 ag 0.0509, SF-1 act -12.9 and D1 allo mod -0.0304.
For O=C(Nc1cc(Cl)ccc1N1CCOCC1)c1cnccn1 the results were RORa activator 13.0, Htt clearance -73.5, M1 antag 0.314, M1 ag 0.156, SF-1 act -7.3, D1 allo mod 3.07*, D1 PAM confirm 7880*, D1 ag no DA 1408 and Isoprot counter inactive.
For COc1ccc2oc(-c3ccc(C)c(NC(=O)c4ccc(N5CCOCC5)c([N+](=O)[O-])c4)c3)nc2c1 the results were Htt clearance -47.7.
`Cc1ccc(NC(=O)C2(N(CC(C)C)C(=O)Cn3nnnc3N)CCCCC2)cc1` gave RORa activator 1.7, SF-1 act 2.8, D1 allo mod 5.42*, D1 PAM confirm 5068 and Isoprot counter inactive.
`c1coc(-c2nc3ccccc3nc2-c2ccco2)c1` gave RORa activator 2.6, M1 antag 0.127, M1 ag 0.274, SF-1 act 5.4, D1 allo mod 6.73*, D1 PAM confirm 14092* and Isoprot counter active.
Screening Cc1ccc(C(c2nnnn2C(C)(C)C)N(Cc2ccco2)Cc2cccs2)cc1 (stereo unspecified) returned RORa activator -1.3, M1 antag 0.188, M1 ag 6.46, SF-1 act -30.1 and D1 allo mod -2.18.
Screening COc1cccc(C(=O)Nc2cccc(NC(C)=O)c2)c1 returned RORa activator 25.4, Htt clearance -27.3, M1 antag 1.17, M1 ag 0.489, SF-1 act 15.8 and D1 allo mod 0.194.
O=C(CN(Cc1ccc(F)cc1)C(=O)Cn1nnc2ccccc21)NCC1CCCO1 (stereo unspecified) was read as RORa activator 4.8, Htt clearance -20.9, M1 antag 0.25, M1 ag -1.02, SF-1 act -0.7 and D1 allo mod -0.000738.
For CCOc1ccc(NC(=O)Cn2nnc(C(=O)NCc3ccccc3OC)c2N)cc1 the results were RORa activator -6.2, Htt clearance -44.5, M1 antag -0.223, M1 ag 0.439, SF-1 act -41.8, D1 allo mod 4.29*, D1 PAM confirm 4744, D1 ag no DA 1560 and Isoprot counter inactive.
For c1ccc(C2CC(c3ccccc3)n3ncnc3N2)cc1 (stereo unspecified) the results were RORa activator -10.0, M1 antag 0.127, M1 ag -0.363, SF-1 act 13.6, D1 allo mod 4.38*, D1 PAM confirm 6308*, D1 ag no DA 1700 and Isoprot counter inactive.
c1csc(-c2nn3c(C4COc5ccccc5O4)nnc3s2)c1 (stereo unspecified) was read as RORa activator 8.0, Htt clearance 61.4, M1 antag -0.146, M1 ag -0.638, SF-1 act -5.1, D1 allo mod 8.63*, D1 PAM confirm 18120*, D1 ag no DA 1676 and Isoprot counter active.
`CCOc1ccccc1NC(=O)Cn1nnc(-c2ccc(OCC)c(OCC)c2)n1` gave RORa activator -9.3, Htt clearance -76.6, M1 antag 0.125, M1 ag -0.912, SF-1 act -13.3, D1 allo mod 29.2*, D1 PAM confirm 19636*, D1 ag no DA 1656 and Isoprot counter active.
`COc1ccc(C(=O)CSc2ncn[nH]2)cc1OC` gave RORa activator 12.5, M1 antag 0.383, M1 ag -0.343, SF-1 act -10.6, D1 allo mod 18.3*, D1 PAM confirm 17148*, D1 ag no DA 1644 and Isoprot counter active.
`C=CCN(CC(=O)NCc1ccccc1)C(=O)c1csnn1` gave RORa activator -13.1, Htt clearance -2.5, M1 antag -2.23, M1 ag 0.28, SF-1 act -4.3, D1 allo mod 2.96*, D1 PAM confirm 6904, D1 ag no DA 1720 and Isoprot counter inactive.
`CN(C)S(=O)(=O)c1ccc(NC(=O)CN2CCN(C(c3ccccc3)c3ccccc3)CC2)cc1` gave Htt clearance 49.7.
For O=C(CN1C(=O)CNC1=O)Nc1cccc(C(F)(F)F)c1 the results were RORa activator -9.4, M1 antag -0.00472, M1 ag 0.167, SF-1 act 7.3 and D1 allo mod 2.65.
For COc1ccc(C)cc1NC(=O)CSc1nnc(-c2ccc(OC)c(OC)c2)n1N the results were RORa activator 8.2, M1 antag -0.0265, M1 ag 0.311, SF-1 act -3.5, D1 allo mod 22.3*, D1 PAM confirm 18440*, D1 ag no DA 1560 and Isoprot counter active.
For CC1=C(C)[N+](=O)C2CCCCC2N1[O-] (stereo unspecified) the results were RORa activator 2.7, M1 antag -1.04, M1 ag -0.0666, SF-1 act 0.0 and D1 allo mod -0.198.
`O=C(COc1cccc(-n2cnnn2)c1)Nc1ccccc1` gave Htt clearance 28.7.
